From ChEMBL document CHEMBL1141198, “Design and synthesis of tri-ring P3 benzamide-containing aminonitriles as potent, selective, orally effective inhibitors of cathepsin K” (J Med Chem, 2005) come the findings set out here.

Each structure is given as a SMILES string.

One data set concerns the target Cathepsin B (Homo sapiens, UniProt P07858). Briefly: Inhibitory constant against human cathepsin B using Boc-Leu-Lys-Arg-AMC substrate. Conditions: read-out: Ki app.
For another data set, the target named is Procathepsin L (Homo sapiens, UniProt P07711). Description: Inhibitory constant against human cathepsin L using Z-Phe-Arg-AMC substrate. The settings on record: read-out: Ki app. In a few lines:
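Recombinant human cathepsin L at 500 pM in 50 mM MES pH 5.5, 2.5 mM DTT, 2.5 mM EDTA, 10% DMSO. Enzyme preincubated with inhibitor (8 concentrations) 30 min at 21–24 °C. Reaction started with 10 μM Z-Phe-Arg-AMC; AMC fluorescence (ex 355/em 460 nm) over first ~5 min. Ki(app) fitted with Morrison tight-binding model.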

The target in a further data set is Cathepsin S (Homo sapiens, UniProt P25774). Briefly: Inhibitory constant against human cathepsin S using Z-Val-Val-Arg-AMC substrate. The settings on record: read-out: Ki app. In a few lines: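 Recombinant human cathepsin S at 500 pM in 50 mM MES pH 6.5, 2.5 mM β-mercaptoethanol, 2.5 mM EDTA, 100 mM NaCl, 0.001% BSA, 10% DMSO. 30 min enzyme–inhibitor preincubation at 21–24 °C, 8 inhibitor concentrations. Started with 60 μM Z-Val-Val-Arg-AMC; initial rates by AMC fluorescence (ex 355/em 460). Ki(app) by Morrison tight-binding fit.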

The next data set deals with Osteoclast. Description: In vitro bone resorption in isolated rabbit osteoclasts. It is filed as functional, cell-based. The settings on record: Oryctolagus cuniculus. The method in brief: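 Bovine bone degraded by isolated rabbit osteoclasts; collagen degradation read by ELISA. 8-point dose–response curves; IC50 derived.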
Data set [1] has as its system Rattus norvegicus. Briefly: Mean residence time in rat administered with 0.5 mg/kg, iv. The format is functional, organism-based. Details: dose 0.5 mg/kg. In a few lines: (§1)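 Rats, three per study, cassette iv dosing of up to four compounds. Formulation DMSO (<20%), PEG 400 (<20%) and water at 0.5 mg/mL per compound, given at 1 mL/kg for 0.5 mg/kg per compound.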
Data set [2] relates to Rattus norvegicus. Briefly: Terminal half-life in rat administered with 0.5 mg/kg, iv. The format is functional, organism-based. Details: dose 0.5 mg/kg. The method in brief: as §1
Data set [3] in a line: Maximum concentration in rat administered with 0.5 mg/kg, iv. The settings on record: in vivo. It is filed as ADME, organism-based. Details: dose 0.5 mg/kg, route intravenous.
In data set [4] the target is Cathepsin K (Homo sapiens) (UniProt P43235). Description: Inhibitory constant against human cathepsin K using Z-Phe-Arg-AMC substrate. The settings on record: read-out: Ki app.

Procathepsin L, sequence (P07711 whole entry): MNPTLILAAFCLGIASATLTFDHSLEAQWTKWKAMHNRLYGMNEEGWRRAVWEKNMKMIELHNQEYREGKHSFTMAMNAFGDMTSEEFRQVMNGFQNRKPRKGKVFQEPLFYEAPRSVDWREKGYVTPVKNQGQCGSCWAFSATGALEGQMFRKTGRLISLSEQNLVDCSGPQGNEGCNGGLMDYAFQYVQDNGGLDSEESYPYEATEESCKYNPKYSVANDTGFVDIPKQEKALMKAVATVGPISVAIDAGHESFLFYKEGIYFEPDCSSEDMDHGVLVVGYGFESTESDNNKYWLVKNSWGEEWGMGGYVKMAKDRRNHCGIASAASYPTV
Cathepsin S, sequence (P25774 whole entry): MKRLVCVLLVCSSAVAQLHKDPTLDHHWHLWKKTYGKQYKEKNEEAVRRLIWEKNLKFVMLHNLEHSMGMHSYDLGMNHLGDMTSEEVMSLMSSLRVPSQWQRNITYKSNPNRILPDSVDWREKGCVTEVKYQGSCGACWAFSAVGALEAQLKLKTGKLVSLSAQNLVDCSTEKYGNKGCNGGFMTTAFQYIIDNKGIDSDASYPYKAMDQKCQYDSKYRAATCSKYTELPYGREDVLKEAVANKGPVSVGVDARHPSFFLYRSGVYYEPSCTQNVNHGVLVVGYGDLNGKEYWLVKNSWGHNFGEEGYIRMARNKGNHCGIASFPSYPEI

As usually defined, the IC50 is the midpoint of a concentration-inhibition curve. One may read the Cmax as the highest concentration seen after dosing. `N#CCNC(=O)C1(NC(=O)c2ccc(-c3csc(OC4CCNCC4)n3)cc2)CCCCC1`: the Ki on Cathepsin B is 0.74 µM; at Procathepsin L it was 11 µM; on Cathepsin S it was 68 µM; in data set [4], 0.00057 µM. Also, the IC50 in the data set with Osteoclast was 0.043 µM. The MRT in the data set on Rattus norvegicus [1] amounted to 1.23 h. The same molecule came in with a T1/2 with Rattus norvegicus [2] of 2.53 h. In data set [3], the peak level (Cmax) was 1400 nM.
On to `CC(C)NC1CCN(c2nc(-c3ccc(C(=O)NC4(C(=O)NCC#N)CCCCC4)cc3)cs2)CC1`, for which the Ki was found to be 0.76 µM on Cathepsin B, 12 µM on Procathepsin L, 33 µM at Cathepsin S and 0.00059 µM in data set [4]. Also, in the data set on Osteoclast, the half-inhibitory concentration (IC50) worked out at 0.019 µM. For the same molecule, the MRT in the data set with Rattus norvegicus [1] is 2.42 h. Besides, the T1/2 with Rattus norvegicus [2] came out at 2.55 h. Also, the Cmax in data set [3] stood at 660 nM.
Regarding `CN1CCN(S(=O)(=O)c2ccc(C(=O)NC3(C(=O)NCC#N)CCCCC3)cc2)CC1`, the Ki worked out at 3.1 µM on Cathepsin B, 71 µM on Procathepsin L, 102 µM at Cathepsin S and 0.013 µM in data set [4].
As to `N#CCNC(=O)C1(NC(=O)c2ccc(N3CCOCC3)cc2)CCCCC1`, the Ki on Cathepsin B was 8.6 µM; on Procathepsin L it was 50 µM; on Cathepsin S it was 42 µM; in data set [4], 0.019 µM.
Take `CN1CCC(c2nc(-c3ccc(C(=O)NC4(C(=O)NCC#N)CCCCC4)cc3)cs2)CC1`: the Ki was 1.4 µM on Cathepsin B, 15 µM at Procathepsin L, 20 µM on Cathepsin S and 0.0016 µM in data set [4]. Moreover, 0.061 µM corresponded to half-maximal inhibition with Osteoclast (IC50). In addition, in the data set on Rattus norvegicus [1], the MRT was 0.233 h. Also, the T1/2 in the data set on Rattus norvegicus [2] came to 0.717 h. Also, in data set [3], the Cmax came out at 1430 nM.
As for `CN1CCN(C(=O)c2ccc(C(=O)NC3(C(=O)NCC#N)CCCCC3)cc2)CC1`, the Ki on Cathepsin B is 13 µM; at Procathepsin L, above 150 µM; at Cathepsin S, 110 µM; in data set [4], 0.014 µM.
The matching figures for `N#CCNC(=O)C1(NC(=O)OCc2ccccc2)CC1`: above 150 µM, above 150 µM, above 150 µM and above 150 µM.
On the same counts, the results for `N#CCNC(=O)[C@H](Cc1ccc2ccccc2c1)NC(=O)OCc1ccccc1` are 3 µM, 0.054 µM, 0.18 µM and 30 µM.
On the same counts, the results for `CN(C)c1ccc(C(=O)NC2(C(=O)NCC#N)CCCCC2)cc1` are 5.2 µM, 48 µM, 35 µM and 0.0033 µM.
As to `CC[C@H](C)[C@H](NC(=O)OCc1ccccc1)C(=O)NCC#N`, the Ki is 70 µM on Cathepsin B, 25 µM on Procathepsin L, 14 µM at Cathepsin S and 1.5 µM in data set [4].
On the same counts, the results for `N#CCNC(=O)C1(NC(=O)c2ccc(Br)s2)CCCCC1` are 3.1 µM, 5.9 µM, 1.4 µM and 0.016 µM.
On the same counts, the results for `CC(C)(C)[C@H](NC(=O)OCc1ccccc1)C(=O)NCC#N` are above 150 µM, above 150 µM, above 150 µM and 1.9 µM.
The matching figures for `N#CCNC(=O)C1(NC(=O)c2cccc(Br)c2)CCCCC1`: 7.9 µM, 7.9 µM, 6.2 µM and 0.23 µM.
As to `CN1CCN(c2ccc(C(=O)NC3(C(=O)NCC#N)CCCCC3)cc2)CC1`, the Ki came to 2.7 µM at Cathepsin B, 9.6 µM at Procathepsin L, 16 µM on Cathepsin S and 0.0015 µM in data set [4].
The matching figures for `C#Cc1ccc(C(=O)NC2(C(=O)NCC#N)CCCCC2)cc1`: 1.1 µM, 18 µM, 15 µM and 0.013 µM.
On the same counts, the results for `N#CCNC(=O)C1(NC(=O)c2ccc(-c3ccccc3)cc2)CCCCC1` are 1.3 µM, 23 µM, 8.8 µM and 0.0062 µM.
Regarding `CN(C)c1ccc(-c2ccc(C(=O)NC3(C(=O)NCC#N)CCCCC3)cc2)cc1`, the Ki was determined as 0.68 µM on Cathepsin B, 3.2 µM at Procathepsin L, 5.7 µM at Cathepsin S and 0.002 µM in data set [4].
On the same counts, the results for `CC(C)(C)C[C@H](NC(=O)OCc1ccccc1)C(=O)NCC#N` are 63 µM, 23 µM, 0.15 µM and 0.23 µM.
For `CC(C)C[C@](C)(NC(=O)OCc1ccccc1)C(=O)NCC#N`, the Ki on Cathepsin B was above 150 µM; at Procathepsin L it was above 150 µM; at Cathepsin S, 4.2 µM; in data set [4] it was 1.8 µM.
Regarding `N#CCNC(=O)C1(NC(=O)c2ccc(-c3ccc(-c4ccno4)cc3)cc2)CCCCC1`, the Ki on Cathepsin B is 1.8 µM; at Procathepsin L, 0.42 µM; on Cathepsin S, 2.5 µM; in data set [4], 0.0054 µM. The concentration for half-maximal inhibition (IC50) in the data set on Osteoclast is 0.037 µM.
On the same counts, the results for `CN1CCC(N(C)c2ccc(-c3ccc(C(=O)NC4(C(=O)NCC#N)CCCCC4)cc3)cc2)C1` (stereo not given) are 0.34 µM, 2 µM, 8.7 µM, below 0.00025 µM and 0.033 µM.
With `CC(C)C[C@@H](NC(=O)OCc1ccccc1)C(=O)NCC#N`, the Ki on Cathepsin B was above 150 µM; on Procathepsin L, above 150 µM; on Cathepsin S it was 13.6 µM; in data set [4] it was 13 µM.
For `N#CCNC(=O)C1(NC(=O)OCc2ccccc2)CCCCC1`, the Ki turned out to be 64 µM at Cathepsin B, 95 µM at Procathepsin L, 31 µM on Cathepsin S and 0.084 µM in data set [4].
Take `N#CCNC(=O)C1(NC(=O)c2ccc(-c3csc(CN4CCOCC4)n3)cc2)CCCCC1`: the Ki was 3.8 µM at Cathepsin B, 2.2 µM on Procathepsin L, 0.25 µM at Cathepsin S and 0.0087 µM in data set [4]. Moreover, half-maximal inhibition in the data set with Osteoclast (IC50) was put at 0.21 µM. For the same molecule, in the data set with Rattus norvegicus [1], the MRT amounted to 0.26 h. The molecule also displayed a Cmax in data set [3] of 550 nM.
`CCCC[C@H](NC(=O)OCc1ccccc1)C(=O)NCC#N`: the Ki was above 150 µM at Cathepsin B, 37 µM on Procathepsin L, 0.86 µM on Cathepsin S and 0.49 µM in data set [4].
The matching figures for `N#CCNC(=O)C1(NC(=O)c2ccc(Br)cc2)CCCCC1`: 2.3 µM, 17 µM, 10 µM and 0.018 µM.
Turning to `CCCN1CCN(c2ccc(C(=O)NC3(C(=O)NCC#N)CCCCC3)cc2)CC1` [BALICATIB], the Ki on Cathepsin B is 2.9 µM; at Procathepsin L it was 18 µM; at Cathepsin S it was 28 µM.
On to `CC(C[C@H](NC(=O)OCc1ccccc1)C(=O)NCC#N)C(F)(F)F` (stereo not given in full), for which the Ki at Cathepsin B was above 150 µM; at Procathepsin L, 22 µM; on Cathepsin S, 0.4 µM; in data set [4], 0.35 µM.
The matching figures for `N#CCNC(=O)[C@@H](NC(=O)OCc1ccccc1)c1ccccc1`: above 150 µM, 88 µM, 3.5 µM and 17 µM.
The matching figures for `C[C@@H](O)[C@H](NC(=O)OCc1ccccc1)C(=O)NCC#N`: above 150 µM, 14 µM, 42 µM and 11 µM.
The matching figures for `N#CCNC(=O)C1(NC(=O)c2ccc(N)cc2)CCCCC1`: 10 µM, 45 µM, 6.5 µM and 0.032 µM.
For the molecule `N#CCNC(=O)C1(NC(=O)c2cccc(-c3ccccc3)c2)CCCCC1`, the Ki worked out at 8.3 µM at Cathepsin B, 22 µM on Procathepsin L, 1.9 µM on Cathepsin S and 0.21 µM in data set [4].
The matching figures for `CC(C)C[C@H](NC(=O)OCc1ccccc1)C(=O)NCC#N`: 123 µM, 2.79 µM, 0.143 µM and 0.0347 µM.
The matching figures for `N#CCNC(=O)C1(NC(=O)OCc2ccccc2)CCCC1`: 110 µM, above 150 µM, above 150 µM and 1.5 µM.
Consider `N#CCNC(=O)C1(NC(=O)CCc2ccccc2)CCCCC1`, for which the Ki was 99 µM on Cathepsin B, above 150 µM at Procathepsin L, 34 µM at Cathepsin S and 0.41 µM in data set [4].
As to `N#CCNC(=O)C1(NC(=O)c2csc(-c3ccncc3)n2)CCCCC1`, the Ki at Cathepsin B is 9.3 µM; on Procathepsin L, above 150 µM; on Cathepsin S it was 4 µM; in data set [4] it was 0.15 µM.
With `CN1CCC[C@H]1COc1ccc(-c2ccc(C(=O)NC3(C(=O)NCC#N)CCCCC3)cc2)cc1`, the Ki at Cathepsin B is 0.59 µM; on Procathepsin L, 4 µM; on Cathepsin S, 10 µM; in data set [4], below 0.00025 µM. Also, it took 0.024 µM to reach half-maximal inhibition in the data set on Osteoclast (IC50).
